Experimental data published in ChEMBL document CHEMBL3352443, “Synthesis of new heterocyclic lupeol derivatives as nitric oxide and pro-inflammatory cytokine inhibitors” (Bioorg Med Chem Lett, 2014).

How the values were obtained:
[1] = Antiinflammatory activity in mouse J774A1 cells assessed as inhibition of LPS-induced NO production incubated for 1 hr prior to LPS challenge measured after 24 hrs by Griess method; format: functional, cell-based; settings: J774.A1
Outline: (§1)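 NO release was measured in LPS-stimulated macrophages, and IC50 values were derived from it. Data are mean ± SD of three separate experiments, each run in triplicate.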

[2] = Cytotoxicity against mouse RAW264.7 cells assessed as cell viability at IC50 by MTT assay relative to control; format: cell-based; settings: read-out: Activity
[3] = system: RAW264.7; assay: Antiinflammatory activity in mouse RAW264.7 cells assessed as inhibition of LPS-induced NO production incubated for 1 hr prior to LPS challenge measured after 24 hrs by Griess method; format: functional, cell-based; outline: as §1
[4] = Cytotoxicity against mouse J774A1 cells assessed as cell viability at IC50 by MTT assay relative to control; format: cell-based, J774.A1; settings: read-out: Activity
[5] = system: RAW264.7; assay: Antiinflammatory activity in mouse RAW264.7 cells assessed as inhibition of LPS-induced IL-1beta production at 20 ug/ml incubated for 1 hr prior to LPS challenge measured after 12 hrs by sandwich ELISA relative to control; format: functional
Outline: (§2)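 Compounds were tested at 20 µg/mL on LPS-stimulated cells. TNF-α and IL-1β released into the medium were quantified with an ELISA kit following the kit protocol and expressed as % inhibition. Data are mean ± SD of three separate experiments, each run in triplicate.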

[6] = Antiinflammatory activity in mouse J774A1 cells assessed as inhibition of LPS-induced TNF-alpha production at 20 ug/ml incubated for 1 hr prior to LPS challenge measured after 6 hrs by sandwich ELISA relative to control; format: functional; settings: J774.A1; outline: as §2
[7] = system: RAW264.7; assay: Antiinflammatory activity in mouse RAW264.7 cells assessed as inhibition of LPS-induced TNF-alpha production at 20 ug/ml incubated for 1 hr prior to LPS challenge measured after 6 hrs by sandwich ELISA relative to control; format: functional; outline: as §2
[8] = Antiinflammatory activity in mouse J774A1 cells assessed as inhibition of LPS-induced IL-1beta production at 20 ug/ml incubated for 1 hr prior to LPS challenge measured after 12 hrs by sandwich ELISA relative to control; format: functional; settings: J774.A1; outline: as §2

Compound | IC50 [1] | IC50 [3] | viability [2] | viability [4] | inhibition at 20 µg/mL [5] | inhibition at 20 µg/mL [6] | inhibition at 20 µg/mL [7] | inhibition at 20 µg/mL [8]
C=C(C)[C@@H]1CC[C@]2(C)CC[C@]3(C)[C@H](CC[C@@H]4[C@@]5(C)CC[C@H](OC(=O)CCC(=O)O)C(C)(C)[C@@H]5CC[C@]43C)[C@@H]12 | 39.3 µM | 39.2 µM | 91.3% | 90.1% |  |  |  | 
C=C(C)[C@@H]1CC[C@]2(C)CC[C@]3(C)[C@H](CC[C@@H]4[C@@]5(C)Cc6c([nH]c7ccc(C)cc67)C(C)(C)[C@@H]5CC[C@]43C)[C@@H]12 | 28.6 µM | 27.8 µM | 89.3% | 87% |  |  |  | 
C=C(C)[C@@H]1CC[C@]2(C)CC[C@]3(C)[C@H](CC[C@@H]4[C@@]5(C)CC[C@H](OC(C)=O)C(C)(C)[C@@H]5CC[C@]43C)C12 (single isomer, unassigned) [LUPENYL ACETATE] | 33.2 µM | 36.7 µM | 80.3% | 83.5% |  |  |  | 
COC(=O)[C@@H](N)CCCNC(=N)N[N+](=O)[O-] [L-NAME] | 73.2 µM | 69.2 µM |  |  |  |  |  | 
C=C(C=O)[C@@H]1CC[C@]2(C)CC[C@]3(C)[C@H](CC[C@@H]4[C@@]5(C)CC[C@H](O)C(C)(C)[C@@H]5CC[C@]43C)[C@@H]12 | 37 µM | 42.9 µM | 95.2% | 92.1% |  |  |  | 
C=C(C)[C@@H]1CC[C@]2(C)CC[C@]3(C)[C@H](CC[C@@H]4[C@@]5(C)CCC(=O)C(C)(C)[C@@H]5CC[C@]43C)[C@@H]12 [LUPENONE] | 38.8 µM | 38.5 µM | 89.6% | 87.7% |  |  |  | 
C=C(C)[C@@H]1CC[C@]2(C)CC[C@]3(C)[C@H](CC[C@@H]4[C@@]5(C)Cc6c([nH]c7ccc(I)cc67)C(C)(C)[C@@H]5CC[C@]43C)[C@@H]12 | 25.2 µM | 22.6 µM | 95.2% | 93.3% | 22.9% | 37% | 42.3% | 17.3%
C=C(C)[C@@H]1CC[C@]2(C)CC[C@]3(C)[C@H](CC[C@@H]4[C@@]5(C)Cc6c([nH]c7c(CC)cccc67)C(C)(C)[C@@H]5CC[C@]43C)[C@@H]12 | 28.6 µM | 30.6 µM | 91.5% | 91.7% | 11.4% | 29.4% | 39.1% | 10.1%
C=C(C)[C@@H]1CC[C@]2(C)CC[C@]3(C)[C@H](CC[C@@H]4[C@@]5(C)Cc6c([nH]c7ccccc67)C(C)(C)[C@@H]5CC[C@]43C)[C@@H]12 | 31.7 µM | 31.7 µM | 91.8% | 90.3% |  |  |  | 

Second part, led by results:

IC50 [1] | IC50 [3] | Compound | viability [2] | viability [4] | inhibition at 20 µg/mL [5] | inhibition at 20 µg/mL [6] | inhibition at 20 µg/mL [7] | inhibition at 20 µg/mL [8]
44.6 µM | 46 µM | C=C(C)[C@@H]1CC[C@]2(C)CC[C@]3(C)[C@H](CC[C@@H]4[C@@]5(C)CC/C(=N\O)C(C)(C)[C@@H]5CC[C@]43C)[C@@H]12 | 95.7% | 93.6% |  |  |  | 
36.3 µM | 36.2 µM | C=C(C)[C@@H]1CC[C@]2(C)CC[C@]3(C)[C@H](CC[C@@H]4[C@@]5(C)CCC(=S)C(C)(C)[C@@H]5CC[C@]43C)[C@@H]12 | 94.3% | 91.9% |  |  |  | 
23.2 µM | 25.9 µM | C=C(C)[C@@H]1CC[C@]2(C)CC[C@]3(C)[C@H](CC[C@@H]4[C@@]5(C)Cc6c([nH]c7c(C)ccc(C)c67)C(C)(C)[C@@H]5CC[C@]43C)[C@@H]12 | 93.2% | 91.5% | 22.8% | 31.1% | 32.8% | 17.2%
18.5 µM | 11 µM | COc1cc(/C=C/C(=O)CC(=O)/C=C/c2ccc(O)c(OC)c2)ccc1O [CURCUMIN] |  |  |  |  |  | 
47.7 µM | 48.7 µM | C=C(C)[C@@H]1CC[C@]2(C)CC[C@]3(C)[C@H](CC[C@@H]4[C@@]5(C)CC[C@H](N(O)c6ccccc6)C(C)(C)[C@@H]5CC[C@]43C)[C@@H]12 | 79.3% | 82.5% |  |  |  | 
18.4 µM | 23.9 µM | C=C(C)[C@@H]1CC[C@]2(C)CC[C@]3(C)[C@H](CC[C@@H]4[C@@]5(C)Cc6c([nH]c7ccc(Br)cc67)C(C)(C)[C@@H]5CC[C@]43C)[C@@H]12 | 91.4% | 90.8% | 19.7% | 31.5% | 39.2% | 16.2%
41.7 µM | 41.7 µM | C=C(C)[C@@H]1CC[C@]2(C)CC[C@]3(C)[C@H](CC[C@@H]4[C@@]5(C)Cc6c([nH]c7ccc(F)cc67)C(C)(C)[C@@H]5CC[C@]43C)[C@@H]12 | 95.2% | 92.1% |  |  |  | 
34.5 µM | 37.3 µM | C=C(C)[C@@H]1CC[C@]2(C)CC[C@]3(C)[C@H](CC[C@@H]4[C@@]5(C)CC[C@H](O)C(C)(C)[C@@H]5CC[C@]43C)[C@@H]12 [LUPEOL] | 87.3% | 88.3% |  |  |  | 
33.2 µM | 35.6 µM | C=C(C)[C@@H]1CC[C@]2(C)CC[C@]3(C)[C@H](CC[C@@H]4[C@@]5(C)Cc6c([nH]c7ccc(Cl)cc67)C(C)(C)[C@@H]5CC[C@]43C)[C@@H]12 | 93.3% | 92.7% |  |  |  | 
32.4 µM | 32.4 µM | C=C(C)[C@@H]1CC[C@]2(C)CC[C@]3(C)[C@H](CC[C@@H]4[C@@]5(C)Cc6nccnc6C(C)(C)[C@@H]5CC[C@]43C)[C@@H]12 | 95.2% | 93.3% |  |  |  | 
42.6 µM | 39.2 µM | C=C(C)[C@@H]1CC[C@]2(C)CC[C@]3(C)[C@H](CC[C@@H]4[C@@]5(C)CC[C@H](OC(=O)CC(C)(C)C(=O)O)C(C)(C)[C@@H]5CC[C@]43C)[C@@H]12 | 87.6% | 83.6% |  |  |  | 
